In publication PMC11303814 (Nature Communications, 2024):
Residue numbers refer to the chain shown, from its start. “Also recorded” adds a separate entry of the source.

Experiments:
wild-type rP2X7 = molecular target: T1, wild-type rP2X7 (Rattus norvegicus, UniProt Q64663); assay: TEVC efficacy experiments, wild-type rP2X7 in oocytes; format: cell-based; conditions: WT rP2X7, identical concentrations of ATP and BzATP
T1 sequence (Q64663 1-595): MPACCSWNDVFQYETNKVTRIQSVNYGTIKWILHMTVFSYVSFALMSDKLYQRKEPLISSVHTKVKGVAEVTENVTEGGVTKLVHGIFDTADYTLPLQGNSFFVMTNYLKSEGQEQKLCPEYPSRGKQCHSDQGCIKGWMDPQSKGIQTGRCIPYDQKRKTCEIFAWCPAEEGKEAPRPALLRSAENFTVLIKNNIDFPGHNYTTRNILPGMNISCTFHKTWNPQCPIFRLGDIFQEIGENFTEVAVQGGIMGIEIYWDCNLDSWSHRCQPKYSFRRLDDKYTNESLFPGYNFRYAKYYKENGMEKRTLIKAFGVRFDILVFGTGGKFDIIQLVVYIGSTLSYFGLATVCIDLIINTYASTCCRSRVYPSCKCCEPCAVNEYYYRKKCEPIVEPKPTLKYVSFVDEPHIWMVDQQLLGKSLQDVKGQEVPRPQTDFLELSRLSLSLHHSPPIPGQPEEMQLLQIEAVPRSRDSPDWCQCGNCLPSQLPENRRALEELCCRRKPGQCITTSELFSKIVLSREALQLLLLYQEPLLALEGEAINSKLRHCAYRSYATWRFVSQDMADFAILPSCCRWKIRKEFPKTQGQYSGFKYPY
Outline: (§1)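 Oocytes expressing rP2X7 (~20 h after mRNA injection), TEVC in pH 7.4 HEPES/flufenamic acid buffer. Each oocyte first received 100 µM ATP as the normalization reference, then sequentially 50 µM ATP, 50 µM BzATP, 100 µM ATP and 100 µM BzATP, with buffer washout to baseline between applications. Normalized currents are from triplicates per concentration per construct; mean ± SD.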

rP2X7-R125A = molecular target: T2, rP2X7-R125A (Rattus norvegicus, UniProt Q64663, R125A); assay: TEVC deactivation time; format: cell-based; conditions: after 100 μM ATP or 10 μM BzATP
T2 sequence (Q64663 1-595 R125A): T1 sequence (Q64663 1-595) with R125A
Outline: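 Xenopus oocytes injected with 50 nL of 10 ng/µL mutant rP2X7 mRNA, expressed ~20 h, clamped in pH 7.4 HEPES buffer with 0.1 mM flufenamic acid and EDTA. Currents were evoked by 100 µM ATP or 10 µM BzATP. τ is the time for current to return to 63% of baseline after agonist removal, from a one- or two-phase decay fit. Done in triplicate over first to third applications per oocyte; mean ± SD.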

biotinylated rP2X7 = molecular target: T3, biotinylated rP2X7 (Rattus norvegicus, UniProt Q64663); assay: Bio-layer interferometry; format: binding; conditions: for rate constant for association (ka) / rate constant for dissociation (kd): 30 °C, PBS pH 7.4, 0.5 mM DDM, 1:1 Langmuir global fit, mean ± SD of three
T3 sequence (Q64663 1-595): T1 sequence (Q64663 1-595)
Outline: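 Full-length rat P2X7 expressed in HEK293 GnTI cells by BacMam, purified in DDM/CHS (TALON, SEC), then biotinylated with NHS-PEG12-biotin at pH 8.0, 23 °C, 60 min. Loaded at 50 µg/ml onto streptavidin tips, blocked with biocytin. Threefold agonist dilutions (ATP 30–0.12 µM; BzATP 3.3–0.014 µM): 90 s association, 300 s (ATP) or 800 s (BzATP) dissociation. Double reference subtraction used biocytin sensors and zero analyte. KD = kd/ka.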

[1] = molecular target: T4, rP2X7 triple mutant (R125A/Q143A/I214A) (Rattus norvegicus, UniProt Q64663, I214A/Q143A/R125A); assay: TEVC efficacy experiments, triple mutant rP2X7 in oocytes; format: cell-based; conditions: identical concentrations
T4 sequence (Q64663 1-595 R125A/Q143A/I214A): T1 sequence (Q64663 1-595) with R125A, Q143A, I214A
Outline: as §1

| deactivation lifetime τ (rP2X7-R125A) | rate constant for association (ka) (biotinylated rP2X7; BLI) | rate constant for dissociation (kd) (biotinylated rP2X7; BLI) | affinity for rP2X7 lower than that of human P2X3 (biotinylated rP2X7; KD rP2X7 vs human P2X3) | affinity for rP2X7 lower than that of zebra fish P2X4 (biotinylated rP2X7; KD rP2X7 vs zebra fish P2X4) | higher binding affinity (KD) than ATP (biotinylated rP2X7; BLI, rP2X7) | Molecule | efficacy (agonist character, current amplitude) (wild-type rP2X7) | efficacy (agonist character, current amplitude) [1] |
| --- | --- | --- | --- | --- | --- | --- | --- | --- |
| 3.5 ± 0.6 s | 9.4 ± 2.4 x10^4 M^−1s^−1 | 5.1 ± 2.5 x10^−2 s^−1 | approximately 190 fold | ~46 fold | – | Nc1ncnc2c1ncn2[C@@H]1O[C@H](COP(=O)(O)OP(=O)(O)OP(=O)(O)O)[C@@H](O)[C@H]1O [ATP] | partial agonist | equivalent agonists in terms of efficacy; also recorded: equal current amplitudes |
| 18 ± 3.7 s | 3.7 ± 1.0 x10^5 M^−1s^−1 | 2.6 ± 1.0 x10^−3 s^−1 | – | – | ~ 70 fold | BzATP | full agonist; also recorded: greater inward current than ATP | equivalent agonists in terms of efficacy; also recorded: equal current amplitudes |
